Here are results for 10 compounds from ChEMBL document CHEMBL4431340, “Pyridyl-alanine as a Hydrophilic, Aromatic Element in Peptide Structural Optimization” (J Med Chem, 2016).

Active and inactive are the calls of the source. The calls are words filed in the database; no cut-off is given here. Non-standard residues stand in square brackets, D forms with d. Residues, ends and D or L forms follow the SMILES beside them. 3Pal = N[C@@H](Cc1cccnc1)C(=O)O; Aib = CC(C)(N)C(=O)O Where only a bound is given, the exact number is not on record here.

Series [1] in a line: Aqueous solubility of the compound in PBS assessed as precipitate formation at pH 7 after 1 hr. The settings on record: buffer, pH 7, 1 h.
A short description of series [2]: Aqueous solubility of the compound in PBS at 1 to 10 mg/ml assessed as precipitate formation at pH 7 at 4 degC after 7 days. As to conditions: buffer, pH 7, 168 h. The series is classed as physicochemical.
Series [3] relates to Rattus norvegicus. Description: Antihypoglycemic activity in lean Wistar rat assessed as prevention of insulin-induced glucose reduction at 15 nmol/kg, ip after 30 mins by glucometer. The series is classed as functional, organism-based. In a few lines:
(§1)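 Lean rats received a fixed insulin dose chosen to induce hypoglycemia, together with peptide or vehicle. Blood glucose was followed for 60 min after administration. Groups were compared by one-way ANOVA with Dunnett's test against the insulin group, with P < 0.05 taken as significant.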

Series [4] concerns Rattus norvegicus. Briefly: Antihypoglycemic activity in lean Wistar rat assessed as prevention of insulin-induced glucose reduction at 15 nmol/kg, ip after 60 mins by glucometer. Type of series: functional, organism-based. The essentials: as §1
For series [5], the system named is Rattus norvegicus. Description: Hyperglycemic activity in lean Wistar rat assessed as elevation of plasma glucose levels at 10 nmol/kg, ip after 120 mins in absence of insulin by glucometer. Type of series: functional, organism-based.
The test system of another series is Sus scrofa. Briefly: Antihypoglycemic activity in diabetic Yucatan pig assessed as prevention of insulin detemir-induced blood glucose reduction at 10 nmol/kg, sc administered 240 mins post insulin detemir challenge measured during compound dosing by glucometer.
The target of series [6] is Glucagon receptor (Homo sapiens) (UniProt P47871). Briefly: Activation of glucagon receptor (unknown origin) transfected in HEK293 cells co-transfected with luciferase reporter gene linked CRE element assessed as compound EC50 preincubated in PBS buffer for 4 weeks at elevated temperature and pH 7 followed by protein addition measured after 5 hrs in presence of luclite substrate by liquid scintillation counting relative to control. The series is classed as functional, cell-based. The essentials:
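Analog incubated at 2.0 mg/mL in 50 mM sodium phosphate, 150 mM NaCl at pH 7 (also pH 5, 6), 37 °C, stirred at 200 rpm for 1 and 4 weeks. T=0 reference kept at -45 °C. […] Cells exposed to serial dilutions for 5 h at 37 °C, then LucLite luminescence read. Reported as percent change in EC50.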

Sequence of Glucagon receptor (Homo sapiens) (P47871 whole entry): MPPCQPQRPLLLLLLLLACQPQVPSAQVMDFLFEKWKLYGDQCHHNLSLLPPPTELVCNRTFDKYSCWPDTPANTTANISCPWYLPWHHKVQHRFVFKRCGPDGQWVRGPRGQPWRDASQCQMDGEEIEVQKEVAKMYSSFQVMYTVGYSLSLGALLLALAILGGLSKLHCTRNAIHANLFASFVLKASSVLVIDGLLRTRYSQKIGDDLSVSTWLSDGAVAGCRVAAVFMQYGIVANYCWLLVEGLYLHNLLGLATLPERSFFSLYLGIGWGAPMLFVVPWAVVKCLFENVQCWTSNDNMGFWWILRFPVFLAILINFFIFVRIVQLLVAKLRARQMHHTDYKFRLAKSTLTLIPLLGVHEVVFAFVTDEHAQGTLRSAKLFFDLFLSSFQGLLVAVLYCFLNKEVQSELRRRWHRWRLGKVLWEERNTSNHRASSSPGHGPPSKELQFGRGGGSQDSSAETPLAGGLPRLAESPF

Take `CSCC[C@H](NC(=O)[C@H](CC(C)C)NC(=O)[C@H](Cc1c[nH]c2ccccc12)NC(=O)[C@H](CCC(N)=O)NC(=O)[C@@H](NC(=O)[C@H](Cc1ccccc1)NC(=O)[C@H](CC(=O)O)NC(=O)[C@H](CCC(N)=O)NC(=O)[C@H](C)NC(=O)[C@H](CCCNC(=N)N)NC(=O)[C@H](CCCNC(=N)N)NC(=O)C(C)(C)NC(=O)[C@H](CC(=O)O)NC(=O)[C@H](CC(C)C)NC(=O)[C@H](Cc1ccncc1)NC(=O)[C@H](CCCCN)NC(=O)[C@H](CO)NC(=O)[C@H](Cc1ccncc1)NC(=O)[C@H](CC(=O)O)NC(=O)[C@H](CO)NC(=O)[C@@H](NC(=O)[C@H](Cc1ccncc1)NC(=O)[C@@H](NC(=O)CNC(=O)[C@H](CCC(N)=O)NC(=O)[C@H](CO)NC(=O)[C@@H](N)Cc1cnc[nH]1)[C@@H](C)O)[C@@H](C)O)C(C)C)C(=O)N[C@@H](CC(N)=O)C(=O)N[C@H](C(=O)O)[C@@H](C)O`: the solubility in series [1] was above 15 mg/mL; in series [2] it was “Soluble”.

GLUCAGON: in the series with Rattus norvegicus [3], the result was inactive. The result in the series on Rattus norvegicus [4] and with Rattus norvegicus [5] was Active.

Take `CSCC[C@H](NC(=O)[C@H](CC(C)C)NC(=O)[C@H](Cc1c[nH]c2ccccc12)NC(=O)[C@H](CCC(N)=O)NC(=O)[C@@H](NC(=O)[C@H](Cc1ccccc1)NC(=O)[C@H](CC(=O)O)NC(=O)[C@H](CCC(N)=O)NC(=O)[C@H](C)NC(=O)[C@H](CCCNC(=N)N)NC(=O)[C@H](CCCNC(=N)N)NC(=O)C(C)(C)NC(=O)[C@H](CC(=O)O)NC(=O)[C@H](CC(C)C)NC(=O)[C@H](Cc1cccnc1)NC(=O)[C@H](CCCCN)NC(=O)[C@H](CO)NC(=O)[C@H](Cc1cccnc1)NC(=O)[C@H](CC(=O)O)NC(=O)[C@H](CO)NC(=O)[C@@H](NC(=O)[C@H](Cc1cccnc1)NC(=O)[C@@H](NC(=O)CNC(=O)[C@H](CCC(N)=O)NC(=O)[C@H](CO)NC(=O)[C@@H](N)Cc1cnc[nH]1)[C@@H](C)O)[C@@H](C)O)C(C)C)C(=O)N[C@@H](CC(N)=O)C(=O)N[C@H](C(=O)O)[C@@H](C)O`: the solubility in series [1] is above 15 mg/mL; in series [2], “Soluble”. The result in the series with Sus scrofa, in the series with Rattus norvegicus [4] and in the series on Rattus norvegicus [5] was Active. Moreover, the result in the series on Rattus norvegicus [3] was inactive. Also, the Activity in series [6] turned out to be 82%.

As for `CSCC[C@H](NC(=O)[C@H](CC(C)C)NC(=O)[C@H](Cc1c[nH]c2ccccc12)NC(=O)[C@H](CCC(N)=O)NC(=O)[C@@H](NC(=O)[C@H](Cc1ccccc1)NC(=O)[C@H](CC(=O)O)NC(=O)[C@H](CCC(N)=O)NC(=O)[C@H](C)NC(=O)[C@H](CCCNC(=N)N)NC(=O)[C@H](CCCNC(=N)N)NC(=O)C(C)(C)NC(=O)[C@H](CC(=O)O)NC(=O)[C@H](CC(C)C)NC(=O)[C@H](Cc1ccncc1)NC(=O)[C@H](CCCCN)NC(=O)[C@H](CO)NC(=O)[C@H](Cc1ccc(O)cc1)NC(=O)[C@H](CC(=O)O)NC(=O)[C@H](CO)NC(=O)[C@@H](NC(=O)[C@H](Cc1ccccc1)NC(=O)[C@@H](NC(=O)CNC(=O)[C@H](CCC(N)=O)NC(=O)[C@H](CO)NC(=O)[C@@H](N)Cc1cnc[nH]1)[C@@H](C)O)[C@@H](C)O)C(C)C)C(=O)N[C@@H](CC(N)=O)C(=O)N[C@H](C(=O)O)[C@@H](C)O`, in series [1], the solubility is above 1 mg/mL.

As for `CSCC[C@H](NC(=O)[C@H](CC(C)C)NC(=O)[C@H](Cc1c[nH]c2ccccc12)NC(=O)[C@H](CCC(N)=O)NC(=O)[C@@H](NC(=O)[C@H](Cc1cccnc1)NC(=O)[C@H](CC(=O)O)NC(=O)[C@H](CCC(N)=O)NC(=O)[C@H](C)NC(=O)[C@H](CCCNC(=N)N)NC(=O)[C@H](CCCNC(=N)N)NC(=O)C(C)(C)NC(=O)[C@H](CC(=O)O)NC(=O)[C@H](CC(C)C)NC(=O)[C@H](Cc1cccnc1)NC(=O)[C@H](CCCCN)NC(=O)[C@H](CO)NC(=O)[C@H](Cc1cccnc1)NC(=O)[C@H](CC(=O)O)NC(=O)[C@H](CO)NC(=O)[C@@H](NC(=O)[C@H](Cc1cccnc1)NC(=O)[C@@H](NC(=O)CNC(=O)[C@H](CCC(N)=O)NC(=O)[C@H](CO)NC(=O)[C@@H](N)Cc1cnc[nH]1)[C@@H](C)O)[C@@H](C)O)C(C)C)C(=O)N[C@@H](CC(N)=O)C(=O)N[C@H](C(=O)O)[C@@H](C)O` (H-HSQGT[3Pal]TSD[3Pal]SK[3Pal]LD[Aib]RRAQD[3Pal]VQWLMNT-OH), the solubility in series [1] is above 15 mg/mL; in series [2], “Soluble”.

Consider `CSCC[C@H](NC(=O)[C@H](CC(C)C)NC(=O)[C@H](Cc1c[nH]c2ccccc12)NC(=O)[C@H](CCC(N)=O)NC(=O)[C@@H](NC(=O)[C@H](Cc1ccccc1)NC(=O)[C@H](CC(=O)O)NC(=O)[C@H](CCC(N)=O)NC(=O)[C@H](C)NC(=O)[C@H](CCCNC(=N)N)NC(=O)[C@H](CCCNC(=N)N)NC(=O)C(C)(C)NC(=O)[C@H](CC(=O)O)NC(=O)[C@H](CC(C)C)NC(=O)[C@H](Cc1ccncc1)NC(=O)[C@H](CCCCN)NC(=O)[C@H](CO)NC(=O)[C@H](Cc1ccncc1)NC(=O)[C@H](CC(=O)O)NC(=O)[C@H](CO)NC(=O)[C@@H](NC(=O)[C@H](Cc1ccccc1)NC(=O)[C@@H](NC(=O)CNC(=O)[C@H](CCC(N)=O)NC(=O)[C@H](CO)NC(=O)[C@@H](N)Cc1cnc[nH]1)[C@@H](C)O)[C@@H](C)O)C(C)C)C(=O)N[C@@H](CC(N)=O)C(=O)N[C@H](C(=O)O)[C@@H](C)O`, for which the values for the solubility in series [1] and in series [2] were above 15 mg/mL and “Soluble”, respectively.

On to `CSCC[C@H](NC(=O)[C@H](CC(C)C)NC(=O)[C@H](Cc1c[nH]c2ccccc12)NC(=O)[C@H](CCC(N)=O)NC(=O)[C@@H](NC(=O)[C@H](Cc1ccccc1)NC(=O)[C@H](CC(=O)O)NC(=O)[C@H](CCC(N)=O)NC(=O)[C@H](C)NC(=O)[C@H](CCCNC(=N)N)NC(=O)[C@H](CCCNC(=N)N)NC(=O)C(C)(C)NC(=O)[C@H](CC(=O)O)NC(=O)[C@H](CC(C)C)NC(=O)[C@H](Cc1cccnc1)NC(=O)[C@H](CCCCN)NC(=O)[C@H](CO)NC(=O)[C@H](Cc1ccc(O)cc1)NC(=O)[C@H](CC(=O)O)NC(=O)[C@H](CO)NC(=O)[C@@H](NC(=O)[C@H](Cc1ccccc1)NC(=O)[C@@H](NC(=O)CNC(=O)[C@H](CCC(N)=O)NC(=O)[C@H](CO)NC(=O)[C@@H](N)Cc1cnc[nH]1)[C@@H](C)O)[C@@H](C)O)C(C)C)C(=O)N[C@@H](CC(N)=O)C(=O)N[C@H](C(=O)O)[C@@H](C)O`, for which the solubility in series [1] is above 1 mg/mL.

For the compound `CSCC[C@H](NC(=O)[C@H](CC(C)C)NC(=O)[C@H](Cc1c[nH]c2ccccc12)NC(=O)[C@H](CCC(N)=O)NC(=O)[C@@H](NC(=O)[C@H](Cc1ccccc1)NC(=O)[C@H](CC(=O)O)NC(=O)[C@H](CCC(N)=O)NC(=O)[C@H](C)NC(=O)[C@H](CCCNC(=N)N)NC(=O)[C@H](CCCNC(=N)N)NC(=O)C(C)(C)NC(=O)[C@H](CC(=O)O)NC(=O)[C@H](CC(C)C)NC(=O)[C@H](Cc1cccnc1)NC(=O)[C@H](CCCCN)NC(=O)[C@H](CO)NC(=O)[C@H](Cc1cccnc1)NC(=O)[C@H](CC(=O)O)NC(=O)[C@H](CO)NC(=O)[C@@H](NC(=O)[C@H](Cc1ccccc1)NC(=O)[C@@H](NC(=O)CNC(=O)[C@H](CCC(N)=O)NC(=O)[C@H](CO)NC(=O)[C@@H](N)Cc1cnc[nH]1)[C@@H](C)O)[C@@H](C)O)C(C)C)C(=O)N[C@@H](CC(N)=O)C(=O)N[C@H](C(=O)O)[C@@H](C)O`, the solubility in series [1] is above 15 mg/mL.

Turning to `CSCC[C@H](NC(=O)[C@H](CC(C)C)NC(=O)[C@H](Cc1c[nH]c2ccccc12)NC(=O)[C@H](CCC(N)=O)NC(=O)[C@@H](NC(=O)[C@H](Cc1ccccc1)NC(=O)[C@H](CC(=O)O)NC(=O)[C@H](CCC(N)=O)NC(=O)[C@H](C)NC(=O)[C@H](CCCNC(=N)N)NC(=O)[C@H](CCCNC(=N)N)NC(=O)C(C)(C)NC(=O)[C@H](CC(=O)O)NC(=O)[C@H](CC(C)C)NC(=O)[C@H](Cc1ccc(O)cc1)NC(=O)[C@H](CCCCN)NC(=O)[C@H](CO)NC(=O)[C@H](Cc1cccnc1)NC(=O)[C@H](CC(=O)O)NC(=O)[C@H](CO)NC(=O)[C@@H](NC(=O)[C@H](Cc1ccccc1)NC(=O)[C@@H](NC(=O)CNC(=O)[C@H](CCC(N)=O)NC(=O)[C@H](CO)NC(=O)[C@@H](N)Cc1cnc[nH]1)[C@@H](C)O)[C@@H](C)O)C(C)C)C(=O)N[C@@H](CC(N)=O)C(=O)N[C@H](C(=O)O)[C@@H](C)O`, in series [1], the solubility is above 1 mg/mL.

In the case of `CSCC[C@H](NC(=O)[C@H](CC(C)C)NC(=O)[C@H](Cc1c[nH]c2ccccc12)NC(=O)[C@H](CCC(N)=O)NC(=O)[C@@H](NC(=O)[C@H](Cc1ccccc1)NC(=O)[C@H](CC(=O)O)NC(=O)[C@H](CCC(N)=O)NC(=O)[C@H](C)NC(=O)[C@H](CCCNC(=N)N)NC(=O)[C@H](CCCNC(=N)N)NC(=O)C(C)(C)NC(=O)[C@H](CC(=O)O)NC(=O)[C@H](CC(C)C)NC(=O)[C@H](Cc1ccc(O)cc1)NC(=O)[C@H](CCCCN)NC(=O)[C@H](CO)NC(=O)[C@H](Cc1ccc(O)cc1)NC(=O)[C@H](CC(=O)O)NC(=O)[C@H](CO)NC(=O)[C@@H](NC(=O)[C@H](Cc1cccnc1)NC(=O)[C@@H](NC(=O)CNC(=O)[C@H](CCC(N)=O)NC(=O)[C@H](CO)NC(=O)[C@@H](N)Cc1cnc[nH]1)[C@@H](C)O)[C@@H](C)O)C(C)C)C(=O)N[C@@H](CC(N)=O)C(=O)N[C@H](C(=O)O)[C@@H](C)O`, the solubility in series [1] was above 1 mg/mL.
